According to ChEMBL document CHEMBL2021796, “Synthesis and biological evaluation of a series of thieno-expanded tricyclic purine 2'-deoxy nucleoside analogues” (Bioorg Med Chem, 2012):
pEC50, pIC50: −log10 of the molar value.

Key:
[1] = system: Mammalian orthoreovirus 1; test: Antiviral activity against Reovirus-1 infected in african green monkey Vero cells assessed as inhibition of virus-induced cytopathogenicity; format: functional, organism-based; conditions: Mammalian orthoreovirus 1, Vero
Method in brief: (§1)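 Confluent HEL, Vero or HeLa monolayers were infected with 100 CCID50 of virus while exposed to fivefold serial dilutions of compound. Virus-induced cytopathicity was scored when it reached completion in untreated infected controls. The EC50 is the concentration that inhibits cytopathicity by 50%.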

Human alphaherpesvirus 2 = test: Antiviral activity against Herpes simplex virus 2 G infected in HEL cells assessed as inhibition of virus-induced cytopathogenicity; format: functional, organism-based; conditions: Human alphaherpesvirus 2, strain G; method in brief: as §1
Human respirovirus 3 = test: Antiviral activity against Parainfluenza-3 virus infected in african green monkey Vero cells assessed as inhibition of virus-induced cytopathogenicity; format: functional, organism-based; conditions: Human respirovirus 3, Vero
Method in brief: (§2)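 Confluent cell monolayers (Vero for parainfluenza-3, HEL for HSV-1 TK−) inoculated with 100 CCID50 of virus alongside fivefold compound dilutions. Cytopathicity recorded once complete in untreated infected controls. EC50 is the concentration inhibiting virus-induced cytopathicity by 50%.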

[2] = Cytotoxicity against human HeLa cells assessed as morphological changes by microscopic analysis; format: cell-based
Method in brief: (§3)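 Confluent HEL, Vero or HeLa cultures, or near-confluent MDCK cultures, exposed to fivefold compound dilutions in parallel with the antiviral cytopathicity tests. MCC is the lowest concentration causing microscopically visible alteration of cell morphology.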

Influenza B virus = test: Antiviral activity against influenza B virus infected in MDCK cells assessed as inhibition of virus-induced cytopathogenicity; format: functional, organism-based
Method in brief: (§4)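 Nearly confluent MDCK cultures were infected while exposed to fivefold serial dilutions of compound. Cytopathicity was scored when it reached completion in untreated infected controls. The EC50 is the concentration that inhibits virus-induced cytopathicity by 50%.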

[3] = system: Human immunodeficiency virus 2; test: Antiviral activity against Human immunodeficiency virus 2 ROD infected in human CEM cells assessed as inhibition of virus-induced giant cell formation after 4 days by microscopic analysis; format: functional, organism-based; conditions: Human immunodeficiency virus 2, ISOLATE ROD, CCRF-CEM, 96 h
Method in brief: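 CEM cells (~3 × 10^5 cells/cm3) infected with 100 CCID50 of HIV-2(ROD) per ml and seeded into microtiter wells holding compound dilutions. Incubated 4 days at 37 °C. Giant cell formation examined microscopically.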

Sindbis virus = test: Antiviral activity against Sindbis virus infected in african green monkey Vero cells assessed as inhibition of virus-induced cytopathogenicity; format: functional, organism-based; method in brief: as §1
[4] = system: Vesicular stomatitis virus; test: Antiviral activity against Vesicular stomatitis virus infected in HeLa cells; format: functional, organism-based; method in brief: as §1
[5] = system: Human immunodeficiency virus 1; test: Antiviral activity against Human immunodeficiency virus 1 3B infected in human CEM cells assessed as inhibition of virus-induced giant cell formation after 4 days by microscopic analysis; format: functional, organism-based; conditions: CCRF-CEM, 96 h
Method in brief: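 CEM cells at about 3 × 10^5 cells/cm3 were infected with 100 CCID50/ml of virus and seeded into wells containing compound dilutions. After 4 days at 37 °C, giant cell formation was assessed under the microscope.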

Coxsackievirus B4 [6] = test: Antiviral activity against Coxsackie virus B4 infected in african green monkey Vero cells assessed as inhibition of virus-induced cytopathogenicity; format: functional, organism-based; conditions: Enterovirus B; method in brief: as §1
Influenza A virus [7] = test: Antiviral activity against influenza A virus H1N1 infected in MDCK cells assessed as inhibition of virus-induced cytopathogenicity; format: functional, organism-based; method in brief: as §4
[8] = Cytotoxicity against HEL cells assessed as morphological changes by microscopic analysis; format: cell-based; conditions: human; method in brief: as §3
Human alphaherpesvirus 1 [9] = test: Antiviral activity against Herpes simplex virus 1 KOS infected in HEL cells assessed as inhibition of virus-induced cytopathogenicity; format: functional, organism-based; conditions: Human alphaherpesvirus 1, KOS; method in brief: as §1
Influenza A virus [10] = test: Antiviral activity against Influenza A virus H3N2 infected in MDCK cells assessed as inhibition of virus-induced cytopathogenicity; format: functional, organism-based; method in brief: as §4
[11] = Cytotoxicity against african green monkey Vero cells assessed as morphological changes by microscopic analysis; format: cell-based; conditions: chlorocebus sabaeus; method in brief: as §3
Coxsackievirus B4 [12] = test: Antiviral activity against Coxsackie virus B4 infected in HeLa cells; format: functional, organism-based; conditions: Enterovirus B
Method in brief: (§5)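 Confluent HEL, Vero or HeLa monolayers were infected with 100 CCID50 of virus while exposed to fivefold serial dilutions of compound. Virus-induced cytopathicity was scored when it reached completion in untreated infected controls.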

Human alphaherpesvirus 3 [13] = test: Antiviral activity against Varicella zoster virus OKA infected in HEL cells assessed as reduction in viral plaque formation after 5 days relative to control; format: functional, cell-based; conditions: Human alphaherpesvirus 3, strain Oka vaccine, 120 h
Method in brief: (§6)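 Confluent HEL cells were inoculated with 20 PFU VZV per well (Oka wild type or thymidine kinase-deficient 07-1). Residual virus was removed after 2 h and compound dilutions were added in duplicate. The EC50 is the concentration that reduces plaque formation by 50% after 5 days relative to untreated controls.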

[14] = system: Respiratory syncytial virus; test: Antiviral activity against Respiratory syncytial virus infected in HeLa cells; format: functional, organism-based; conditions: human respiratory syncytial virus; method in brief: as §1
Human betaherpesvirus 5 [15] = test: Antiviral activity against Human cytomegalovirus Davis infected in HEL cells assessed as inhibition of virus-induced cytopathogenicity after 7 days by Giemsa staining-based microscopic analysis; format: functional, organism-based; conditions: Human betaherpesvirus 5, Davis, 168 h
Method in brief: (§7)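 Confluent HEL fibroblasts infected with strains AD-169 and Davis at 100 PFU per well. After 2 h adsorption, residual virus removed and medium with test compound added, in duplicate. Incubated 7 days at 37 °C. Cytopathogenicity scored microscopically after ethanol fixation and Giemsa staining. EC50 read from graphic plots of % cytopathogenicity versus concentration.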

Human alphaherpesvirus 1 [16] = test: Antiviral activity against thymidine kinase-deficient Herpes simplex virus 1 infected in HEL cells assessed as inhibition of virus-induced cytopathogenicity; format: functional, organism-based; conditions: Human alphaherpesvirus 1, HEL; method in brief: as §2
[17] = Cytotoxicity against MDCK cells assessed as morphological changes by microscopic analysis; format: cell-based, Canis lupus familiaris; conditions: dog; method in brief: as §3
Human alphaherpesvirus 3 [18] = test: Antiviral activity against Varicella zoster virus 07/1 infected in HEL cells assessed as reduction in viral plaque formation after 5 days relative to control; format: functional, organism-based; conditions: Human alphaherpesvirus 3, 07/1, HEL, 120 h; method in brief: as §6
Human betaherpesvirus 5 [19] = test: Antiviral activity against Human cytomegalovirus AD169 infected in HEL cells assessed as inhibition of virus-induced cytopathogenicity after 7 days by Giemsa staining-based microscopic analysis; format: functional, organism-based; conditions: Human betaherpesvirus 5, AD169, HEL, 168 h; method in brief: as §7
[20] = system: Vesicular stomatitis virus; test: Antiviral activity against Vesicular stomatitis virus infected in HEL cells assessed as inhibition of virus-induced cytopathogenicity; format: functional, organism-based; method in brief: as §5
L1210 = test: Cytostatic activity against mouse L1210 cells after 2 days by coulter counter analysis; format: functional, cell-based; conditions: L1210, 48 h
Method in brief: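 L1210 cells at 300,000–500,000 cells/mL were mixed 1:1 with compound dilutions and incubated for 2 days at 37 °C. Cells were counted with a Coulter counter. The IC50 is the concentration that inhibits proliferation by 50%.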

Punta Toro virus = test: Antiviral activity against Punta Toro virus infected in african green monkey Vero cells assessed as inhibition of virus-induced cytopathogenicity; format: functional, organism-based; method in brief: as §5

| Compound | pEC50 [1] | pEC50 (Human alphaherpesvirus 2) | pEC50 (Human respirovirus 3) | MCC [2] | pEC50 (Influenza B virus) | pEC50 [3] | pEC50 (Sindbis virus) | pEC50 [4] | pEC50 [5] | pEC50 (Coxsackievirus B4 [6]) | pEC50 (Influenza A virus [7]) | MCC [8] | pEC50 (Human alphaherpesvirus 1 [9]) | pEC50 (Influenza A virus [10]) | MCC [11] | pEC50 (Coxsackievirus B4 [12]) | pEC50 (Human alphaherpesvirus 3 [13]) | pEC50 [14] | pEC50 (Human betaherpesvirus 5 [15]) | pEC50 (Human alphaherpesvirus 1 [16]) | other results |
| --- | --- | --- | --- | --- | --- | --- | --- | --- | --- | --- | --- | --- | --- | --- | --- | --- | --- | --- | --- | --- | --- |
| NC(=O)c1ncn([C@@H]2O[C@H](CO)[C@@H](O)[C@H]2O)n1 [RIBAVIRIN] | < 3.60 | < 3.60 | 4.07 | > 250 µM | 5.35 | < 4.30 | < 3.60 | 4.54 | < 4.30 | < 3.60 | 5.64 | > 250 µM | < 3.60 | 5.29 | > 250 µM | – | – | – | – | – | – |
| Nc1ncnc2c1sc1ncn([C@H]3C[C@H](O)[C@@H](CO)O3)c12 | 4.00 | < 4.70 | < 4.00 | > 100 µM | < 5.40 | < 5.00 | – | < 4.00 | < 5.00 | < 4.00 | < 5.40 | ≥ 20 µM | < 4.70 | < 5.40 | > 100 µM | < 4.00 | 5.05 | < 4.00 | < 5.40 | < 4.70 | MCC [17]: 20 µM; pEC50 (Human alphaherpesvirus 3 [18]): 5.05; pEC50 (Human betaherpesvirus 5 [19]): < 5.40; pEC50 [20]: < 4.70; pIC50 (L1210): 4.28 |
| Nc1nc2c(sc3ncn([C@H]4C[C@H](O)[C@@H](CO)O4)c32)c(=O)[nH]1 | < 4.00 | < 4.00 | < 4.00 | 100 µM | < 6.80 | ≤ 3.60 | < 4.00 | 4.00 | ≤ 3.60 | < 4.00 | < 6.80 | > 100 µM | < 4.00 | < 6.80 | 100 µM | < 4.00 | 4.15 | < 4.00 | < 4.00 | < 4.00 | MCC [17]: 0.8 µM; pEC50 (Human alphaherpesvirus 3 [18]): 4.15; pEC50 (Human betaherpesvirus 5 [19]): < 4.00; pEC50 [20]: < 4.00; pIC50 (L1210): 3.84; pEC50 (Punta Toro virus): < 4.00 |
